Only some compounds are listed: those with a hit (about 4.6% of all), similar ones and a draw of the others.
NALP1 inh – inhibitors of NALP1 inflammasome in yeast; S. cerevisiae NALP1/ASC/caspase-1 growth, X-gal OD620, 72 h; inhibition, % at 10 µM; 280,000 tested, 0.61% active; AID 2071; in the data active means inhibition mostly above about 24%, no sharp cut-off; inactive means mostly below about 32%
ALR H2O2 inh – inhibitors of human sulfhydryl oxidase ALR; 290,000 tested, 3.8% active; inhibition, % (no concentration beside the values); purified ALR, DTT oxidation, H2O2 HRP-luminol luminescence;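 active means mean replicate inhibition above about 79%, with every replicate also reaching it, limit read from the data; inconclusive means only one of the two criteria met; inactive means mean below limit and not every replicate reaching it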
Target sequence (P55789 whole entry, looked up): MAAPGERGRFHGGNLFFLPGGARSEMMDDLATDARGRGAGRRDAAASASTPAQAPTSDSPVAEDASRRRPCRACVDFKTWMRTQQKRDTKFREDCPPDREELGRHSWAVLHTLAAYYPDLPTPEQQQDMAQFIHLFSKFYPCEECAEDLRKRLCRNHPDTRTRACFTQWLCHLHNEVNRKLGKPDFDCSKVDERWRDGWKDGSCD
Arr AP2 block – inhibitors of human beta-arrestin and AP2 interaction | inhibition, % at 10 µM | FITC-arrestin peptide / GST-AP2 beads, flow cytometry; AP2 beta2 appendage carries R879A mutation | 340,000 tested, 0.31% active;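 active means inhibition above a set limit, near 3 SD of compounds lacking own fluorescence, cut at about 54% in these data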;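 further: plate controls were DMSO wells for no effect and 5 µM unlabelled arrestin peptide for full effect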
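System: GST-AP2 R879A glutathione beads. Medium: PBS with 0.05% Tween 20 and 0.1% BSA. Also added: FITC-arrestin peptide, 50 nM. Incubation: 12 min plus 1 h, RT. Measured by: high-throughput flow cytometry of beads, ex 488, em 535 nm. Evaluation: percent drop in bead-associated FITC signal.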
NLRP3 yeast inh – NALP3 inhibition in yeast; 330,000 tested, 0.39% active; AID 2825; Yeast reconstituted NLRP3/ASC/caspase-1, beta-gal luminescence, 24 h; inhibition, % at 10 µM;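 active means inhibition of 50% or more; inactive means inhibition below 50%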;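 further: plate controls were induced DMSO wells for no effect and uninduced yeast grown without galactose for full effect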
PolyA inhibitor – inhibitors of polyadenylation in S. cerevisiae | S. cerevisiae SKY197-pL101 polyadenylation reporter, beta-gal luminescence; efflux-impaired pdr1/pdr3 knockout yeast; score 100 = 6 SD above DMSO | activity score, % at 12 µM | 300,000 tested, 0.02% active | AID 1875;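 active means lowest replicate activity score at least 50, where 100 means six control SD above control mean; inconclusive means lowest score under 50 but half or more replicates reach 50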;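 further: yeast exposed to compound for 9 h at 30 °C; higher score means more reporter readthrough which indicates perturbed polyadenylation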
Pemphigus Ab inh – inhibitors of pemphigus antibody binding to human desmoglein-3; P32926; DSG3-coupled beads, scFv-anti-DSG3-GFP binding, flow cytometry; stronger effect = lower value; binding (percent of control), % at 10 µM; 310,000 tested, 0.48% active; AID 588358;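 active means binding more than 3 SD below its plate's average and above zero; inconclusive means below that plate limit but binding exactly zero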;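 further: hits lower antibody fragment binding to DSG3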
Starred values were filed as active, the others as inactive; ? = inconclusive; · = no result shown.

SMILES	NALP1 inh	ALR H2O2 inh	Arr AP2 block	NLRP3 yeast inh	PolyA inhibitor	Pemphigus Ab inh
NC(=O)c1cc(S(=O)(=O)N2CCN(c3ccc([N+](=O)[O-])cc3)CC2)cs1	13	26	-3	3	15	102
O=C(CNC(=O)c1ccco1)NNC(=O)c1cccc(Cl)c1	·	·	12	3	·	95
N#CC1(C#N)CC(C=O)=C(N)C1(C#N)CC(=O)C12CC3CC(CC(C3)C1)C2 (stereo not given)	60	96*	-17	-8	4	98
Nc1ccc(NC(=O)c2ccco2)c(Cl)c1	3	99*	-36	-3	-9	97
Cc1ccc(CNC(=O)CSc2nccn(-c3ccc(C)c(F)c3)c2=O)cc1	·	98*	1	19	14	98
CCCn1c(C(C)C)n[nH]c1=S	·	3	41	-1	7	99
CCCCN1C(=O)C(=O)N(CC(=O)Nc2sc(CC)cc2C(=O)OCC)C1=O	·	8	-13	6	-14	103
COc1cc(CNc2ccc(N3CCCCC3)cc2)ccc1OCC(=O)NC(C)(C)C	-24	99*	15	31	-24	111
CSc1nc(Cl)cc(Nc2ccc(O)cc2)n1	6	99*	-14	23	7	82
C=CCNC(=O)c1onc(CSc2cc(C)ccc2C)c1C(=O)O	2	86*	-7	12	5	·
O=C(O)COc1ccccc1O	3	43	-3	0	19	100
C/C(Cl)=C\Cn1c(Nc2ccccc2)nc2c1c(=O)n(C)c(=O)n2C	19	87*	27	9	11	108
CC1(C)Cc2c(ccc3ccccc23)C(c2cc3ccccc3oc2=O)=N1	34*	-17	2	-12	-8	88
CC(NC(=O)CCn1c(=S)[nH]c2ccsc2c1=O)c1ccccc1 (stereo not given)	16	95*	-11	24	2	·
CC(=O)Nc1ccc(C(=O)OCC(=O)c2cccc([N+](=O)[O-])c2)cc1	31	-6	3	0	2	102
CC(C)Cc1nnc(NC(=O)c2cc([N+](=O)[O-])ccc2N2CCOCC2)s1	10	-5	1	28	-10	109
N#CC1=C(N)SC2(CCCCC2)SC1c1ccccc1 (stereo not given)	-20	94*	-6	12	8	·
Cc1c(Cc2ccccc2)c(=O)oc2cc(O)cc(O)c12	2	78*	21	7	18	102
Nc1nc(N)nc(-c2cc(O)ccc2O)n1	·	91*	3	18	·	104
Cc1cc(C(=O)Nc2cccc(O)c2)c(C)o1	35*	18	18	2	15	96
O=C(N=C1SC2CS(=O)(=O)CC2N1c1ccccc1)c1cccc([N+](=O)[O-])c1 (stereo not given)	·	-3	31	9	·	·
O=S(=O)(c1ccc(NC(=S)NN=Cc2ccccc2O)cc1)N1CCCCC1	·	·	50	·	·	98
COC(=O)c1cccc(C(=O)N2CCCC(Nc3ccc(C)c(C)c3)C2)c1 (stereo not given)	16	98*	-12	3	-2	101
COc1ccc(N2CCN(C(=O)CSc3nc4nc(C)cc(C)n4n3)CC2)cc1	·	·	-24	15	·	98
COc1cc(C(=O)NN2C(=O)NC3(CCC(C)CC3)C2=O)ccc1OC(F)F (stereo not given)	·	·	0	-2	·	·
SMILES	NALP1 inh	ALR H2O2 inh	Arr AP2 block	NLRP3 yeast inh	PolyA inhibitor	Pemphigus Ab inh
Cc1cn([C@H]2C[C@H](O)[C@@H](CCC(=O)NC(c3ccccc3)c3ccccc3)O2)c(=O)[nH]c1=O	·	·	-3	·	·	94
COC(C(=O)N/N=C(\C)c1ccc(C)cc1)c1ccccc1 (stereo not given)	1	-12	33	15	-3	112
COC(=O)C(C(=O)OC)c1ccc(NC(=O)c2cccc(Cl)c2)cc1	-18	-2	7	-4	-10	85*
Cn1c(N)c(C(=O)COC(=O)c2ccccc2C(=O)c2ccccc2)c(=O)n(C)c1=O	·	·	-4	15	·	109
Cc1cc(C)cc(NC(=O)c2cccc(N3C(=O)C4C5C=CC(C5)C4C3=O)c2)c1 (stereo not given)	14	·	-14	8	0	·
Cc1cccc(OCC(=O)NNC(=O)c2ccc3nc[nH]c3c2)c1	·	-13	-15	0	·	98
CCCc1cc(=O)[nH]c(SCC(=O)c2cc(C)n(C)c2C)n1	4	98*	1	6	14	108
Cc1ccc(C2=NN=C(NC(=O)CSc3nncn3C)SC2)cc1	7	99*	8	11	4	104
CC1(C)CC(=O)C(=Cc2cn(CCC#N)nc2-c2ccc(Cl)cc2)C(=O)C1	31	13	-3	0	17	85
O=C(COc1ccc(F)cc1)Nc1nccs1	-73	-19	0	5	2	100
C/C(=N\NC(=O)c1cc(C)oc1C)c1ccc(C)c([N+](=O)[O-])c1	·	·	-2	15	·	103
Cc1ccc(NC(=O)CSc2nc(NS(=O)(=O)c3ccccc3)cc(=O)[nH]2)cc1	0	98*	-1	-11	-5	·
Cc1cc(C)n(-c2nc3ccccc3nc2N2CCN(S(=O)(=O)c3ccc4ccccc4c3)CC2)n1	-12	0	3	10	-1	89*
Cc1cccc(C(=O)NNC2=C(C(=O)C(F)(F)F)CCC2)c1O	-7	97*	2	7	7	101
COc1ccc(/C=N/NC(=O)c2cccc(S(=O)(=O)N3CCCC3)c2)cc1O	·	97*	16	5	·	101
Cc1cc(C)c(C)c(S(=O)(=O)N2CCN(CC(=O)Nc3ccc([N+](=O)[O-])cc3)CC2)c1C	26	1	8	12	19	60*
CCOCCCNC(=S)Nc1ccc2nc(N3CCOCC3)cc(C)c2c1	-14	99*	4	27	-2	97
CC1CN(C(=O)CCNS(=O)(=O)c2ccc(Br)cc2)CC(C)O1 (stereo not given)	·	-4	0	24	5	104
O=C(N/N=C/c1ccc([N+](=O)[O-])cc1)c1cc(C2CC2)[nH]n1	6	·	-10	7	6	108
COc1ccc(C(=O)NC2CCCCC2)cc1OC1CCN(C(C)C)CC1	3	0	-4	13	27	103
CC(C)(C)OC(=O)C[C@H]1C/C=C\C[C@@H](CC(=O)NCCO)C(=O)N[C@H](C(C)(C)C)COC1=O	·	·	-13	2	·	93
O=Cc1[nH]c2ccccc2c1N(C(=O)CCl)c1ccc([N+](=O)[O-])cc1	13	99*	5	13	-14	117
CCOCCCNS(=O)(=O)c1ccc(NC(=O)c2ccc([N+](=O)[O-])cc2Cl)cc1	25	-16	-4	10	17	132
CCNC(=O)CCSc1nc2cc(Cl)ccc2o1	16	90*	1	22	22	101

Source: PubChem
